Test [1] deals with MCF7. The experiment in a line: Percent inhibition against MCF-7 human tumor cell line at <5 ug/mL. The format is functional.
In test [2] the test system is HOS. The experiment in a line: Effective dose required for inhibitory activity against HOS human tumor cell line. The format is functional. The conditions noted are these: read-out: ED50 (the source's name). Summed up: (§1)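 Human tumor lines were grown in RPMI-1640 with 25 mM HEPES, 0.25% sodium bicarbonate, 10% FBS and 100 µg/mL kanamycin. KB-VIN is a vincristine-resistant KB subline, and PTX10 is a 1A9 subline with mutated β-tubulin. Trypsinized cells (1500–7500/well) got compound from DMSO stock for 3 days continuous. Cells were fixed with cold 50% TCA, stained with 0.4% SRB, and read at 562 nm. ED50 is the 50% growth-reduction concentration; not active means ≤5% inhibition at the top concentration.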

Test [3] relates to 1A9/ptx-10. The experiment in a line: Effective dose required for inhibitory activity against PTX10 human tumor cell line. It is filed as functional. The conditions noted are these: read-out: ED50 (the source's name). The procedure, abridged: as §1
For another test, the system named is A549. The experiment in a line: Effective dose required for inhibitory activity against A549 human tumor cell line. The format is functional. The conditions noted are these: read-out: ED50 (the source's name). Summed up: as §1
A further test relates to SK-MEL-2. The experiment in a line: Effective dose required for inhibitory activity against SK-MEL-2 human tumor cell line. The format is functional. The conditions noted are these: read-out: ED50 (the source's name). Summed up:
as §1

For a further test, the system named is 1A9. The experiment in a line: Effective dose required for inhibitory activity against 1A9 human tumor cell line. The conditions noted are these: read-out: ED50 (the source's name). It is filed as functional. Summed up:
as §1

A further test deals with PC-3. The experiment in a line: Effective dose required for inhibitory activity against PC-3 human tumor cell line. The format is functional. The conditions noted are these: read-out: ED50 (the source's name). Summed up:
as §1

Test [4] deals with KB. The experiment in a line: Effective dose required for inhibitory activity against KB-VIN human tumor cell line. The format is functional. Particulars: read-out: ED50 (the source's name). The procedure, abridged:
as §1

Test [5] concerns CAKI-1. The experiment in a line: Effective dose required for inhibitory activity against CAK1 human tumor cell line. The format is functional. Particulars: read-out: ED50 (the source's name). Summed up: as §1
Test [6] relates to KB. The experiment in a line: Effective dose required for inhibitory activity against KB human tumor cell line. It is filed as functional. Particulars: read-out: ED50 (the source's name). The procedure, abridged:
as §1

In another test the test system is HCT-8. The experiment in a line: Effective dose required for inhibitory activity against HCT-8 human tumor cell line. Particulars: read-out: ED50 (the source's name). It is filed as functional. The procedure, abridged:
as §1

Test [7] concerns MCF7. The experiment in a line: Effective dose required for inhibitory activity against MCF-7 human tumor cell line. It is filed as functional. Particulars: read-out: ED50 (the source's name). Summed up:
as §1

Test [8] concerns 1A9/ptx-10. The experiment in a line: Percent inhibition against PTX10 human tumor cell line at >10 ug/mL. The format is functional.
Test [9] relates to CAKI-1. The experiment in a line: Effective dose required for inhibitory activity against CAK1 human tumor cell line; Not active. The format is functional, cell-based. Summed up: as §1
The test system of test [10] is HOS. The experiment in a line: Effective dose required for inhibitory activity against HOS human tumor cell line; Not active. The format is functional, cell-based. Summed up:
as §1

This is an account of results in ChEMBL document CHEMBL1145845, “Acetogenins as selective inhibitors of the human ovarian 1A9 tumor cell line” (2003).

Values after ≈ are worked out from the molar mass of the structure shown. Active and inactive are the calls of the source.

Take `CCCCCCCCCCCC[C@@H](O)[C@H]1CC[C@H]([C@H](O)CCCCC(O)CCCCCCCC2=C[C@H](C)OC2=O)O1` (some centres not stated): the Inhibition with MCF7 [1] is reported as 55%. For the same compound, the EC50 in the test with HOS [2] was 9.8 µg/mL (≈ 16.9 µM); with 1A9/ptx-10 [3], 5 µg/mL (≈ 8.61 µM); in the test with A549, 9.8 µg/mL (≈ 16.9 µM); in the test on SK-MEL-2, 14.2 µg/mL (≈ 24.4 µM); in the test with 1A9 it was 100 ng/mL (≈ 0.172 µM); in the test with PC-3, 8.1 µg/mL (≈ 13.9 µM). The EC50 with KB [4] was 12.5 µg/mL (≈ 21.5 µM); with CAKI-1 [5], 13.9 µg/mL (≈ 23.9 µM); in the test with KB [6], 7.6 µg/mL (≈ 13.1 µM); with HCT-8 it was 10.8 µg/mL (≈ 18.6 µM).

For `CCCCCC[C@H](O)CCC[C@H](O)[C@H]1CC[C@H]([C@H]2CC[C@H]([C@H](O)CCCCCCCCCCCCC3=C[C@H](C)OC3=O)O2)O1` [SQUAMOCIN], the EC50 in the test with HOS [2] is 8.5 µg/mL (≈ 13.6 µM); in the test with 1A9/ptx-10 [3], 7 µg/mL (≈ 11.2 µM); with A549, 9.3 µg/mL (≈ 14.9 µM); in the test with SK-MEL-2, 16.5 µg/mL (≈ 26.5 µM); with 1A9, 0.32 ng/mL (≈ 0.000514 µM); with MCF7 [7], 6 µg/mL (≈ 9.63 µM). In addition, the EC50 in the test on PC-3 was found to be 11.1 µg/mL (≈ 17.8 µM); in the test with KB [4] it was 12 µg/mL (≈ 19.3 µM); with CAKI-1 [5], 13.5 µg/mL (≈ 21.7 µM); with KB [6] it was 8.1 µg/mL (≈ 13 µM); in the test on HCT-8, 9.8 µg/mL (≈ 15.7 µM).

On to `CC(=O)O[C@H]1C(=O)[C@@]2(C)[C@H]([C@H](OC(=O)c3ccccc3)[C@]3(O)C[C@H](OC(=O)[C@H](O)[C@@H](NC(=O)c4ccccc4)c4ccccc4)C(C)=C1C3(C)C)[C@]1(OC(C)=O)CO[C@@H]1C[C@@H]2O` [PACLITAXEL], for which the EC50 was 0.041 µg/mL (≈ 0.048 µM) with 1A9/ptx-10 [3]; 0.005 µg/mL (≈ 0.00586 µM) in the test with A549; 2 ng/mL (≈ 0.00234 µM) with 1A9; 0.001 µg/mL (≈ 0.00117 µM) in the test with KB [6]; 0.011 µg/mL (≈ 0.0129 µM) with HCT-8.

`CCCCCC(O)C(O)CCCCCC[C@H](O)[C@@H]1CC[C@H](CCCCCCCCCC[C@H](O)CC2=C[C@H](C)OC2=O)O1` (some centres not stated) [MURICIN B]: the EC50 was above 20 µg/mL in the test with HOS [2]; above 20 µg/mL with A549; above 20 µg/mL in the test on SK-MEL-2; 520 ng/mL (≈ 0.871 µM) with 1A9; 15.5 µg/mL (≈ 26 µM) in the test with MCF7 [7]; above 20 µg/mL with PC-3. Besides, the EC50 in the test on KB [4], in the test on KB [6] and in the test on HCT-8 was above 20 µg/mL in each case. The compound also gave an Inhibition with 1A9/ptx-10 [8] of 26%. Also, the NA entry in the test on CAKI-1 [9] is “inactive”.

For the compound `CCCCCCCCCCCC[C@@H](O)[C@H]1CC[C@H]([C@H](O)CCCCC(=O)CCCCCCCC2=C[C@H](C)OC2=O)O1`, the NA entry in the test with HOS [10] and with CAKI-1 [9] was “inactive” each time. The compound further came in with an Inhibition in the test on 1A9/ptx-10 [8] of 31%. Besides, the EC50 is above 20 µg/mL in the test on A549; above 20 µg/mL in the test with SK-MEL-2; 760 ng/mL (≈ 1.31 µM) with 1A9; 9.5 µg/mL (≈ 16.4 µM) in the test with MCF7 [7]; above 20 µg/mL in the test on PC-3; above 20 µg/mL in the test on KB [4]. Also, the EC50 with KB [6] and in the test with HCT-8 was above 20 µg/mL in each case.

As for `CCCCCCCCCCCC[C@@H](O)[C@H]1CC[C@@H]([C@@H](O)CCCCCCC(O)CCCCC[C@@H](O)CC2=C[C@H](C)OC2=O)O1` (some centres not stated), the EC50 with HOS [2] came to 15 µg/mL (≈ 24 µM); in the test with 1A9/ptx-10 [3], 8.7 µg/mL (≈ 13.9 µM); with A549, 14.5 µg/mL (≈ 23.2 µM); in the test on SK-MEL-2 it was 15.1 µg/mL (≈ 24.2 µM); in the test with 1A9, 80 ng/mL (≈ 0.128 µM); in the test on MCF7 [7], 6.6 µg/mL (≈ 10.6 µM). Besides, the EC50 in the test with PC-3 came out at 14 µg/mL (≈ 22.4 µM); in the test on KB [4], 14 µg/mL (≈ 22.4 µM); with CAKI-1 [5], 17.3 µg/mL (≈ 27.7 µM); in the test with KB [6], 10.8 µg/mL (≈ 17.3 µM); with HCT-8 it was 15 µg/mL (≈ 24 µM).

Take `CCCCCCCCCC[C@H](O)[C@H]1CC[C@H]([C@H]2CC[C@H]([C@H](O)CCCCCCCC[C@@H](O)CC3=C[C@H](C)OC3=O)O2)O1` [MOLVIZARIN]: the EC50 in the test on HOS [2] stood at 9.9 µg/mL (≈ 16.6 µM); in the test with 1A9/ptx-10 [3], 8.7 µg/mL (≈ 14.6 µM); in the test on A549, 12.9 µg/mL (≈ 21.7 µM); in the test on SK-MEL-2, 16.4 µg/mL (≈ 27.6 µM); with 1A9 it was 0.005 ng/mL (≈ 8.41e-06 µM); in the test on MCF7 [7] it was 7.7 µg/mL (≈ 12.9 µM). The EC50 in the test with PC-3 was determined as 12.9 µg/mL (≈ 21.7 µM); with KB [4] it was 13.9 µg/mL (≈ 23.4 µM); in the test on CAKI-1 [5] it was 16.4 µg/mL (≈ 27.6 µM); in the test with KB [6] it was 10 µg/mL (≈ 16.8 µM); in the test on HCT-8 it was 14.9 µg/mL (≈ 25 µM).

`CCCCCCCCCCCC[C@@H](O)[C@H]1CC[C@H]([C@H](O)CCCC[C@H](O)CCCCC[C@@H](O)CC2=CC(C)OC2=O)O1` (some centres not stated) [ANNONACIN] yielded an Inhibition in the test with MCF7 [1] of 62%. The EC50 was determined as 8.2 µg/mL (≈ 13.7 µM) in the test on HOS [2]; 6 µg/mL (≈ 10.1 µM) in the test on 1A9/ptx-10 [3]; 7.8 µg/mL (≈ 13.1 µM) in the test with A549; 13.8 µg/mL (≈ 23.1 µM) with SK-MEL-2; 70 ng/mL (≈ 0.117 µM) in the test on 1A9; 8.2 µg/mL (≈ 13.7 µM) in the test on PC-3. The EC50 came out at 10.3 µg/mL (≈ 17.3 µM) in the test on KB [4], 9.8 µg/mL (≈ 16.4 µM) in the test on CAKI-1 [5], 7.5 µg/mL (≈ 12.6 µM) in the test with KB [6] and 7.9 µg/mL (≈ 13.2 µM) with HCT-8.

By Inhibition is commonly meant how much of the control response was suppressed. Higher therefore signals a response far below the control.
